In data set [1] the test system is P388. In words: Antiproliferative activity against mouse P388 cells by MTT assay. The class given is functional, cell-based. A digest of the protocol: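 P388 cells in RPMI 1640 with 2 mM L-glutamine, 1.5 g/L NaHCO3, 4.5 g/L glucose, 1.0 mM pyruvate and 10% FBS, at 37 °C in 5% CO2. Plated 24 h before treatment, then exposed 72 h to varying concentrations. MTT 4 h at 37 °C, DMF/SDS lysis, OD570 after 24 h. IC50 from triplicates, 3–7 repeat experiments.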

A short description of data set [2]: Lipophilicity, log K of the compound. It counts as physicochemical. The following applies: HPLC. A digest of the protocol: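 Hydrophobicity determined by HPLC.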
For data set [3], the system named is P388. Briefly: Antiproliferative activity against mouse P388 cells at 0.1 uM by MTT assay. The class given is functional. The method in brief: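 P388 cells in RPMI 1640 with 2 mM L-glutamine, 1.5 g/L NaHCO3, 4.5 g/L glucose, 1.0 mM pyruvate and 10% FBS, at 37 °C in 5% CO2. Plated 24 h before treatment, then 72 h exposure at a single concentration. MTT readout: 4 h MTT, DMF/SDS lysis, OD570 after 24 h. Value expressed as percent inhibition of proliferation.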

For data set [4], the system named is SK-N-MC. In words: Antiproliferative activity against human SK-N-MC cells by MTT assay. The class given is functional, cell-based. A digest of the protocol: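 SK-N-MC cells in MEM with 10% (v/v) FBS, 1.0 mM sodium pyruvate, 1% non-essential amino acids, L-glutamine, penicillin/streptomycin and fungizone. Plated 24 h before dosing and exposed 72 h to varying concentrations. MTT added for 4 h at 37 °C, then DMF/SDS lysis, with OD570 read after 24 h. IC50 from triplicate wells, experiments repeated 3–7 times.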
A general note: Tetrazolium dyes change colour on reduction, which living cells bring about.

As a reminder, the IC50 is the point on the concentration scale where inhibition reaches its midpoint. A low value points to higher potency. As for `CCC(=O)NC1=CC(=O)c2ccc(C)nc2C1=O`, 1.43 µM corresponded to half-maximal inhibition in data set [1] (IC50).

Consider `O=C(O)c1ccc2nc(/C=C/c3cccc(Cl)c3)ccc2c1`, for which, in data set [1], the IC50 stood at 110 µM. Besides, in data set [2], the “log K” value stood at 1.6315.

As a reminder, the inhibition is the percentage by which the read-out fell short of the control. `COc1cccc(/C=C/c2ccc3c(C(=O)O)ccc(C(=O)O)c3n2)c1` gave an inhibition at 0.1 µM in data set [3] of 25%. Further, in data set [2], the “log K” value is 1.1811.

The compound `O=C(O)c1cccc2nc(/C=C/c3ccccc3O)ccc12` yielded an inhibition at 0.1 µM in data set [3] of 30%. Moreover, the “log K” value in data set [2] turned out to be 1.255.

`O=C(O)c1ccc2nc(/C=C/c3ccccc3O)ccc2c1` gave an IC50 in data set [1] of 51.1 µM. Besides, in data set [2], the “log K” value stood at 1.3842.

For `COc1ccc(/C=C/c2ccc3c(NC(C)=O)cc(NC(C)=O)c(OC(C)=O)c3n2)c(OC)c1`, the inhibition at 0.1 µM in data set [3] was 20%.

For `O=C(O)c1ccc(C(=O)O)c2nc(/C=C/c3ccccc3Br)ccc12`, in data set [1], the midpoint of inhibition, the IC50, lay at 89.4 µM. For the same compound, the “log K” value in data set [2] turned out to be 1.2062.

In data set [1], `O=C(O)c1cc([N+](=O)[O-])c2ccc(/C=C/c3ccccc3Cl)nc2c1O` yielded an IC50 of 158 µM.

On to `O=C(O)c1ccc2ccc(/C=C/c3ccccc3O)nc2c1`, for which 0.1 µM produced 30% inhibition in data set [3]. In addition, the “log K” value in data set [2] is listed as 1.3678.

In data set [1], `CCCC(=O)NC1=CC(=O)c2ccc(C)nc2C1=O` showed an IC50 of 1.51 µM. This counts as single-digit micromolar.

Consider `COc1cccc(/C=C/c2ccc3c(C(=O)O)cccc3n2)c1`, for which, in data set [1], the IC50 came out at 100 µM. Further, in data set [2], the “log K” value is 1.2263.

`Cc1ccc2c(n1)C(=O)C(N)=CC2=O` had an IC50 in data set [1] of 10.3 µM.

On to `Cc1ccc2c(n1)C(=O)C(NC(=O)CCc1ccccc1)=CC2=O`, for which, in data set [1], it took 1.44 µM to reach half-maximal inhibition (IC50).

Regarding `COc1ccc(/C=C/c2ccc3c([N+](=O)[O-])cc([N+](=O)[O-])c(O)c3n2)cc1`, in data set [1], half-maximal inhibition (IC50) required 79.1 µM.

Compound `O=C(O)c1ccc2nc(/C=C/c3ccc(Cl)cc3)ccc2c1` came in with an IC50 in data set [1] of 116 µM. Also, the “log K” value in data set [2] came to 1.6043.

`O=C(O)c1ccc(C(=O)O)c2nc(/C=C/c3cccc(Cl)c3)ccc12` registered an IC50 in data set [1] of 114 µM. In data set [2], the “log K” value turned out to be 1.2163.

Turning to `Cc1ccc2c(n1)C(=O)C(NC(=O)/C=C/c1ccccc1)=CC2=O`, in data set [1], the IC50 was 2.39 µM. This lies in the single-digit micromolar range.

In data set [1], `O=C(O)c1ccc(C(=O)O)c2nc(/C=C/c3ccccc3Cl)ccc12` registered an IC50 of 114 µM. The “log K” value in data set [2] amounted to 1.2047.

Consider `O=[N+]([O-])c1cc([N+](=O)[O-])c2cccnc2c1O`, for which the IC50 in data set [4] is greater than 6.25 µM; in data set [1], 7.14 µM. The “log K” value in data set [2] was 0.7154.

As to `O=[N+]([O-])c1cc([N+](=O)[O-])c2ccc(/C=C/c3ccc(Cl)cc3)nc2c1O`, in data set [1], the IC50 is 7.14 µM.

`O=C(O)c1cccc2nc(/C=C/c3ccc(Br)cc3)ccc12` displayed an IC50 in data set [1] of 109 µM. For the same compound, the “log K” value in data set [2] is on record as 1.4397.

Consider `CC(=O)Nc1cc(NC(C)=O)c2ccc(/C=C/c3ccccc3Br)nc2c1OC(C)=O`, for which the IC50 in data set [1] is 6.58 µM. This lies in the single-digit micromolar range.

As for `O=C(O)c1cccc2ccc(/C=C/c3ccccc3O)nc12`, in data set [1], half-maximal inhibition (IC50) was put at 13.6 µM. Moreover, the “log K” value in data set [2] is 1.6787.

Consider `O=C(O)c1cccc2ccc(/C=C/c3ccc(Cl)cc3)nc12`, for which, in data set [1], it took 15.3 µM to reach half-maximal inhibition (IC50). Also, the “log K” value in data set [2] is reported as 1.8165.

As for `O=C(O)c1ccc(C(=O)O)c2nc(/C=C/c3ccc(Cl)cc3)ccc12`, inhibition in data set [1] was half-maximal at 110 µM (IC50). The “log K” value in data set [2] amounted to 1.2107.

`Oc1cccc2ccc(/C=C/c3cccc(Cl)c3)nc12` registered an inhibition at 0.1 µM in data set [3] of 15%. Further, the “log K” value in data set [2] came to 1.5395.

Take `CC(=O)NC1=CC(=O)c2ccc(C)nc2C1=O`: the IC50 in data set [4] is greater than 6.25 µM; in data set [1] it was 1.61 µM. For the same compound, the “log K” value in data set [2] is listed as 0.2227.

Turning to `COC1=CC(=O)c2ccc(C)nc2C1=O`, the IC50 was determined as 4.26 µM in data set [4] and 6.1 µM in data set [1]. Also, in data set [2], the “log K” value is 0.0907.

In data set [1], `COc1ccc(/C=C/c2ccc3c([N+](=O)[O-])cc(C(=O)O)c(O)c3n2)cc1` yielded an IC50 of 148 µM.

The values are drawn from ChEMBL document CHEMBL1140540, “Investigating the antiproliferative activity of quinoline-5,8-diones and styrylquinolinecarboxylic acids on tumor cell lines” (Bioorg Med Chem Lett, 2007).
